ChEMBL document CHEMBL4118192, “BET bromodomain ligands: Probing the WPF shelf to improve BRD4 bromodomain affinity and metabolic stability” (Bioorg Med Chem, 2018)

Columns and labels:
Format in all cases: functional
HOP-62 = assay: Growth inhibition of human HOP62 cells at 10 uM after 48 hrs by sulforhodamine B assay relative to control; details: HOP-62, 48 h, read-out: GI
In short: (§1)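 NCI-60 single-dose screen at 10 μM for 48 h. Percent growth inhibition was measured by sulforhodamine B staining of cellular protein.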

Hs-578T [1] = assay: Growth inhibition of human Hs 578T cells after 48 hrs by sulforhodamine B assay
In short: (§2)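 NCI-60 panel screen. Cells were exposed for 48 h at five concentrations between 10 nM and 100 μM. Cellular protein was read by sulforhodamine B staining, and GI50 and total growth inhibition (TGI) concentrations were derived.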

KM12 = assay: Growth inhibition of human KM12 cells after 48 hrs by sulforhodamine B assay; details: KM12, 48 h; in short: as §2
SF-539 [2] = assay: Growth inhibition of human SF539 cells at 10 uM after 48 hrs by sulforhodamine B assay relative to control; details: SF-539, 48 h, read-out: GI
In short: (§3)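 NCI-60 human cancer cell line screen, single-dose pass: cells exposed to 10 μM for 48 h. Cellular protein content read out by sulforhodamine B staining, and growth inhibition expressed relative to untreated control.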

HL-60(TB) = assay: Growth inhibition of human HL-60(TB) cells after 48 hrs by sulforhodamine B assay; details: HL-60, 48 h
In short: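 NCI-60 human cancer cell line screen, five concentrations from 10 nM to 100 μM. Growth measured by sulforhodamine B staining of cellular protein content. GI50 derived, with TGI where reached below 100 μM.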

SF-539 [3] = assay: Growth inhibition of human SF539 cells after 48 hrs by sulforhodamine B assay; details: SF-539, 48 h
In short: (§4)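 NCI-60 panel follow-up: five concentrations from 10 nM to 100 μM, 48 h exposure. Growth read by sulforhodamine B protein staining. GI50 derived from the concentration-response, with the concentration for total growth inhibition (TGI) also recorded when below 100 μM.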

K562 = assay: Growth inhibition of human K562 cells at 10 uM after 48 hrs by sulforhodamine B assay relative to control; details: K562, 48 h, read-out: GI; in short: as §1
CAKI-1 = assay: Growth inhibition of human CAKI-1 cells after 48 hrs by sulforhodamine B assay; details: CAKI-1, 48 h; in short: as §2
SNB-75 = assay: Growth inhibition of human SNB75 cells at 10 uM after 48 hrs by sulforhodamine B assay relative to control; details: SNB-75, 48 h, read-out: GI
In short: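 NCI-60 human cancer cell line screen, single dose of 10 μM for 48 h. Cellular protein content read by sulforhodamine B staining; growth inhibition expressed relative to untreated control.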

PC-3 = assay: Growth inhibition of human PC3 cells at 10 uM after 48 hrs by sulforhodamine B assay relative to control; details: PC-3, 48 h, read-out: GI; in short: as §3
COLO 205 [4] = assay: Growth inhibition of human COLO205 cells after 48 hrs by sulforhodamine B assay; details: COLO 205, 48 h; in short: as §2
SF-295 [5] = assay: Growth inhibition of human SF295 cells after 48 hrs by sulforhodamine B assay; details: SF-295, 48 h; in short: as §4
NCI-H226 = assay: Growth inhibition of human NCI-H226 cells after 48 hrs by sulforhodamine B assay; details: NCI-H226, 48 h; in short: as §4
SNB-19 [6] = assay: Growth inhibition of human SNB19 cells at 10 uM after 48 hrs by sulforhodamine B assay relative to control; details: SNB-19, 48 h, read-out: GI; in short: as §3
SK-MEL-5 = assay: Growth inhibition of human SK-MEL-5 cells at 10 uM after 48 hrs by sulforhodamine B assay relative to control; details: SK-MEL-5, 48 h, read-out: GI; in short: as §3
IGROV-1 = assay: Growth inhibition of human IGROV1 cells after 48 hrs by sulforhodamine B assay; details: IGROV-1, 48 h; in short: as §2
A549 = assay: Growth inhibition of human A549/ATCC cells after 48 hrs by sulforhodamine B assay; details: A549, 48 h; in short: as §2
SK-OV-3 = assay: Growth inhibition of human SKOV3 cells after 48 hrs by sulforhodamine B assay; details: SK-OV-3, 48 h; in short: as §4
ACHN [7] = assay: Growth inhibition of human ACHN cells after 48 hrs by sulforhodamine B assay; in short: as §2
SNB-19 [8] = assay: Growth inhibition of human SNB19 cells after 48 hrs by sulforhodamine B assay; details: SNB-19, 48 h; in short: as §4
ACHN [9] = assay: Growth inhibition of human ACHN cells at 10 uM after 48 hrs by sulforhodamine B assay relative to control; details: read-out: GI; in short: as §1
SF-295 [10] = assay: Growth inhibition of human SF295 cells at 10 uM after 48 hrs by sulforhodamine B assay relative to control; details: SF-295, 48 h, read-out: GI; in short: as §3
SK-MEL-2 = assay: Growth inhibition of human SK-MEL-2 cells at 10 uM after 48 hrs by sulforhodamine B assay relative to control; details: SK-MEL-2, 48 h, read-out: GI; in short: as §3
NCI-H522 = assay: Growth inhibition of human NCI-H522 cells at 10 uM after 48 hrs by sulforhodamine B assay relative to control; details: NCI-H522, 48 h, read-out: GI; in short: as §3
NCI-H322M = assay: Growth inhibition of human NCI-H322M cells at 10 uM after 48 hrs by sulforhodamine B assay relative to control; details: read-out: GI; in short: as §3
Hs-578T [11] = assay: Growth inhibition of human Hs 578T cells at 10 uM after 48 hrs by sulforhodamine B assay relative to control; details: read-out: GI; in short: as §1
MDA-MB-231 = assay: Growth inhibition of human MDA-MB-231 cells at 10 uM after 48 hrs by sulforhodamine B assay relative to control; details: MDA-MB-231, 48 h, read-out: GI; in short: as §1
HCC 2998 = assay: Growth inhibition of human HCC2998 cells at 10 uM after 48 hrs by sulforhodamine B assay relative to control; details: HCC 2998, 48 h, read-out: GI; in short: as §1
HOP-92 = assay: Growth inhibition of human HOP92 cells at 10 uM after 48 hrs by sulforhodamine B assay relative to control; details: HOP-92, 48 h, read-out: GI; in short: as §1
COLO 205 [12] = assay: Growth inhibition of human COLO205 cells at 10 uM after 48 hrs by sulforhodamine B assay relative to control; details: COLO 205, 48 h, read-out: GI; in short: as §1
NCI-H23 = assay: Growth inhibition of human NCI-H23 cells at 10 uM after 48 hrs by sulforhodamine B assay relative to control; details: NCI-H23, 48 h, read-out: GI; in short: as §3
UO-31 = assay: Growth inhibition of human UO31 cells after 48 hrs by sulforhodamine B assay; details: UO-31, 48 h
In short: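 NCI-60 panel cells treated at five concentrations from 10 nM to 100 μM for 48 h. Read-out by sulforhodamine B protein stain. GI50 and total growth inhibition (TGI, if below 100 μM) taken from the concentration-response data.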

## Cc1noc(C)c1-c1cc(O)cc(C(O)c2ccccc2)c1 (configuration not stated)
HOP-62
  inhibition of growth at 10 µM: 52.8%
Hs-578T [1]
  GI50: 1.93 µM
  TGI: 90.7 µM
KM12
  GI50: 8.2 µM
SF-539 [2]
  inhibition of growth at 10 µM: 37.5%
HL-60(TB)
  GI50: 2.17 µM
  TGI: 22.7 µM
SF-539 [3]
  GI50: 4.56 µM
K562
  inhibition of growth at 10 µM: 57.9%
CAKI-1
  GI50: 4.58 µM
SNB-75
  inhibition of growth at 10 µM: 113%
PC-3
  inhibition of growth at 10 µM: 51.6%
COLO 205 [4]
  GI50: 5.25 µM
SF-295 [5]
  GI50: 7.31 µM
NCI-H226
  GI50: 21.3 µM
SNB-19 [6]
  inhibition of growth at 10 µM: 47.3%
SK-MEL-5
  inhibition of growth at 10 µM: 45.8%
IGROV-1
  GI50: 23.2 µM
A549
  GI50: 22.4 µM
SK-OV-3
  GI50: 7.01 µM
ACHN [7]
  GI50: 4.76 µM
SNB-19 [8]
  GI50: 5.69 µM
ACHN [9]
  inhibition of growth at 10 µM: 39.4%
SF-295 [10]
  inhibition of growth at 10 µM: 57.5%
SK-MEL-2
  inhibition of growth at 10 µM: 39.6%
NCI-H522
  inhibition of growth at 10 µM: 77.9%
NCI-H322M
  inhibition of growth at 10 µM: 52.4%
Hs-578T [11]
  inhibition of growth at 10 µM: 66.3%
MDA-MB-231
  inhibition of growth at 10 µM: 37.6%
HCC 2998
  inhibition of growth at 10 µM: 37.8%
HOP-92
  inhibition of growth at 10 µM: 74.4%
COLO 205 [12]
  inhibition of growth at 10 µM: 62.9%
NCI-H23
  inhibition of growth at 10 µM: 31.9%
UO-31
  GI50: 4.58 µM

## COc1ccccc1S(=O)(=O)Nc1ccc2c(c1)CN(C)C(=O)N2
HOP-62
  inhibition of growth at 10 µM: 55.7%
Hs-578T [1]
  GI50: 1.9 µM
  TGI: 63.1 µM
KM12
  GI50: 10.7 µM
SF-539 [2]
  inhibition of growth at 10 µM: 49.9%
HL-60(TB)
  GI50: 3.4 µM
SF-539 [3]
  GI50: 4.5 µM
K562
  inhibition of growth at 10 µM: 71.4%
CAKI-1
  GI50: 3.6 µM
SNB-75
  inhibition of growth at 10 µM: 82.5%
PC-3
  inhibition of growth at 10 µM: 64.7%
COLO 205 [4]
  GI50: 3 µM
SF-295 [5]
  GI50: 13.5 µM
NCI-H226
  GI50: 14.1 µM
SNB-19 [6]
  inhibition of growth at 10 µM: 45.9%
SK-MEL-5
  inhibition of growth at 10 µM: 59.5%
IGROV-1
  GI50: 6.3 µM
A549
  GI50: 19.5 µM
SK-OV-3
  GI50: 4.9 µM
ACHN [7]
  GI50: 7.8 µM
SNB-19 [8]
  GI50: 4.8 µM
ACHN [9]
  inhibition of growth at 10 µM: 65.3%
SF-295 [10]
  inhibition of growth at 10 µM: 94.7%
SK-MEL-2
  inhibition of growth at 10 µM: 52.4%
NCI-H522
  inhibition of growth at 10 µM: 73.9%
NCI-H322M
  inhibition of growth at 10 µM: 57.1%
Hs-578T [11]
  inhibition of growth at 10 µM: 66.3%
MDA-MB-231
  inhibition of growth at 10 µM: 45.3%
HCC 2998
  inhibition of growth at 10 µM: 35.6%
HOP-92
  inhibition of growth at 10 µM: 97.6%
COLO 205 [12]
  inhibition of growth at 10 µM: 61.6%
NCI-H23
  inhibition of growth at 10 µM: 43.3%
UO-31
  GI50: 1.1 µM
